# High-throughput results deposited in PubChem by several laboratories.
# PMI activator = activators of human phosphomannose isomerase | P34949 | purified human PMI, coupled resazurin fluorescence, 20 min; hits give high values; 1 = vehicle control, 0 substrate-free wells | activation factor at 20 µM | 0.005% of 190,000 active;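 active = activation factor of 2 or more at 20 µM, relative to plate controls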
# Target sequence (P34949 whole entry, looked up): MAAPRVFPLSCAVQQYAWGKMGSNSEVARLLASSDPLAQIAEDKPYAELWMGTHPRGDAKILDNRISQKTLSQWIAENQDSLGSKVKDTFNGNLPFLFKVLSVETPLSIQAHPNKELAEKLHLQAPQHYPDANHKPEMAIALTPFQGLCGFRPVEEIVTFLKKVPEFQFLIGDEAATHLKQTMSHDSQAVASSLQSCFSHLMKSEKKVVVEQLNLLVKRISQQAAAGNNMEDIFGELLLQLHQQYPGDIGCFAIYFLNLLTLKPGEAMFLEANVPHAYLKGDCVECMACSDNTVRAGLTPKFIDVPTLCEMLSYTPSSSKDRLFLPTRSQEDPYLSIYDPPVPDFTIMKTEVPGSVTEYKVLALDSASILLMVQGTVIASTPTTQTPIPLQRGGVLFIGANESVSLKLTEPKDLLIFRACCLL
# PMI act satM6P = activators of human phosphomannose isomerase at near-saturating mannose 6-phosphate; 0.34% of 190,000 active; coupled PMI enzyme assay, resazurin fluorescence, 20 min; hits give high values; 1 = untreated enzyme, 0 = substrate-free blank; P34949; activation factor at 20 µM;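 active = activation factor of 2 or more at 20 µM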
#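 Test system: human phosphomannose isomerase with PGI, G6PDH, diaphorase coupling enzymes; amount: 15 ng/mL PMI; incubation: enzyme reaction with compound 20 min at room temperature; technique: resorufin fluorescence (Ex 544/Em 590 nm) from resazurin via diaphorase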
# Lmaj promast = inhibitors of Leishmania major promastigote growth. AID 1063. Leishmania major promastigotes, resazurin fluorescence viability. inhibition, % at 10 µM. 9% of 200,000 active; in the data active = inhibition above about 50%;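 note: promastigotes grown with compound for 44 hours at 28 °C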
# WT yeast gro inh = growth inhibition of WT yeast, mitochondrial fusion screen; mitochondrial fusion phenotypic screen, WT strain; inhibition, % at 10 µM; 2.1% of 190,000 active; AID 1362; in the data active = inhibition above about 58%; tested in S. cerevisiae
# m-calpain inh = blocks pig calpain II enzyme activity; purified calpain II, fluorogenic peptide substrate, 30 min; inhibition, % at 16 µM; 0.37% of 220,000 active;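 active = inhibition above about 50%, limit read from the data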
# Rad51 HR inh = Rad51 (human) homologous recombination inhibition. hRad51 DNA strand exchange, fluorescence dequenching. inhibition, % at 10 µM. 0.085% of 200,000 active. AID 1385;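 active = inhibition above 40% at the single screening dose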
#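 Test system – preformed human Rad51 ssDNA filaments · Reagent – Donor/quencher-labelled 47-bp dsDNA substrate · Incubation – 37 °C 15-min filament assembly, 30-min compound preincubation, 15-min exchange · Signal – FRET fluorescence dequenching, excitation 485 nm, emission 520 nm · Read-out – percent inhibition from fluorescence, normalised to plate control and blank means · Benchmarks – plate control and blank wells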
# Numbers stand for hits; . = inactive; / = no result shown. Hits are enriched below; roughly 9.8% of the tested compounds scored in any of these assays.
SMILES,PMI activator,PMI act satM6P,Lmaj promast,WT yeast gro inh,m-calpain inh,Rad51 HR inh
COC(=O)CN(c1nc(C)c(Br)c(OC)n1)S(=O)(=O)c1ccc(C)cc1,.,.,87.9,.,.,.
CC(=O)c1c(N2CCN(C)CC2)nc(=S)n(-c2cc(C)ccc2C)c1C,.,.,.,.,.,.
COCCN=C1Sc2nc3ccc(C)cc3cc2CN1Cc1ccco1,.,2.1,60,.,.,.
CCN(CC)S(=O)(=O)c1cccc(-c2nnc(SCC(=O)NC)n2N)c1,.,.,.,.,.,.
COc1ccc(NS(=O)(=O)c2cc(C(=O)O)ccc2C)cc1,.,.,.,59,.,.
Cc1ccc(CN=Cc2[nH]c3ccc(Br)c(Cl)c3c2O)cc1,.,.,.,64,.,.
COc1ccc(-c2noc(-c3ccccc3C(=O)NCC3CCCO3)n2)cc1 (stereo not drawn),/,/,/,/,.,.
Cc1cccc(C2N=C(N)Nc3nc4ccccc4n32)c1 (stereo not drawn),/,/,/,/,.,/
COc1ccccc1N1CCN(CCCC(=O)c2ccc(F)cc2)CC1,.,.,.,.,.,.
Cc1nn(CC(O)CN2c3ccccc3Sc3ccccc32)c(C)c1Br (stereo not drawn),.,.,64.4,91.2,.,.
COc1ccc(S(=O)(=O)NCc2ccccn2)cc1Cl,.,.,.,.,.,.
COc1cc(CN2CC(=O)N(c3ccc(C)cc3)C2=S)cc(OC)c1OC,.,.,81.9,.,.,.
Cc1cc(C(=O)Nc2ccc(N3CCCC3)c(Cl)c2)ccc1[N+](=O)[O-],.,.,.,.,50,/
NC(=O)SCC(=O)Nc1ccc(Cl)c(Cl)c1,.,.,98,.,.,.
O/N=C/c1ccc(-c2cc(Cl)ccc2Cl)o1,.,.,67,.,.,.
CC(C)(C)c1nc(SCC(=O)NCc2ccco2)c2ccccc2n1,.,.,.,.,.,.
O=C(/C=C1\SC(=O)N(CC(=O)Nc2ccc(F)cc2)C1=O)Nc1ccc(Cl)cc1,.,.,52.5,.,.,.
CN1CCN(CCC(=O)Nc2cccc(Br)c2)CC1,/,/,/,/,.,.
O=C(Sc1cccc2cccnc12)c1ccc(F)cc1,.,.,100,.,.,.
CCN1CCCC(CO)(Cc2ccccc2)C1 (stereo not drawn),.,.,.,.,.,.
CCOC(=O)C1(Cc2cccc(OC)c2)CCN(Cc2cccc(OC)c2OC)CC1,.,.,.,.,.,/
NS(=O)(=O)c1ccc(N/N=C2/CCCCC2C2CCCCC2)c([N+](=O)[O-])c1 (stereo not drawn),.,.,.,96,.,.
CC1(C)Cc2c(ccc3ccccc23)C2=C(C(=O)N3CCCC3)C(=O)C(=O)N21,.,.,.,.,.,.
OCCC1CN(Cc2cnc(-c3ccccc3)s2)CCN1C1CCCCC1 (stereo not drawn),.,.,81.1,.,.,.
CCCC(C)NC(=O)COc1ccc(S(=O)(=O)N2CCCC2)cc1 (stereo not drawn),.,.,.,.,.,.
SMILES,PMI activator,PMI act satM6P,Lmaj promast,WT yeast gro inh,m-calpain inh,Rad51 HR inh
CC1CN(C(=O)N(C)C)CCN1C(=O)N(C)C (stereo not drawn),.,.,.,65.7,.,.
CCN1CCN(C(=O)c2ccc(Sc3ccccc3Cl)c([N+](=O)[O-])c2)CC1,.,.,89,.,.,.
Brc1ccc(-c2noc3c2-c2nc(-c4ccccc4)sc2CC3)cc1,/,/,/,/,/,.
O=S(=O)(c1cccc(NC(=S)NCc2ccco2)c1)N1CCOCC1,.,.,.,.,.,.
CC(C)C(NS(=O)(=O)c1cccc2nsnc12)C(=O)NCc1ccc2c(c1)OCO2 (stereo not drawn),.,.,100,.,.,.
CCn1cc(CN2CCCC(CO)(Cc3cccc(Cl)c3)C2)cn1 (stereo not drawn),.,.,92,.,.,.
O=C(Nc1ccc(F)cc1)c1ccccc1Oc1ccc(C(F)(F)F)cc1[N+](=O)[O-],.,.,97,66,.,.
OC(COc1ccc2c(c1)OCO2)CN1CCCC1 (stereo not drawn),.,.,.,.,.,.
O=c1c2c3c(sc2n(CCN2CCCCC2)c(=O)n1Cc1ccco1)CCCCC3,.,.,99,.,.,.
CC(=O)NC(Cc1cccc(F)c1)C(=O)NC1CCN(c2nnnn2-c2ccccc2)CC1 (stereo not drawn),.,.,.,.,.,.
